Test results as given in ChEMBL document CHEMBL3286337, “Synthesis, biological evaluation and structure-activity relationships of new phthalazinedione derivatives with vasorelaxant activity” (Eur J Med Chem, 2014).
pEC50: −log10 of the molar value. The source made the active and inactive calls. The rule behind the calls is not given here.

Assays:
Aorta [1] = test: Vasorelaxant activity in Wistar rat endothelium-intact thoracic aortic rings assessed as inhibition of phenylephrine-induced contraction at 200 uM; format: functional
Aorta [2] = test: Vasorelaxant activity in Wistar rat endothelium-denuded thoracic aortic rings assessed as inhibition of phenylephrine-induced contraction at 200 uM; format: functional, tissue-based
Aorta [3] = test: Vasorelaxant activity in Wistar rat endothelium-denuded thoracic aortic rings assessed as inhibition of phenylephrine-induced contraction; format: functional, tissue-based
Aorta [4] = test: Vasorelaxant activity in Wistar rat endothelium-intact thoracic aortic rings assessed as inhibition of phenylephrine-induced contraction; format: functional, tissue-based
[5] = Cytotoxicity against rat A7r5 cells assessed as reduction of cell viability at 50 uM after 24 hrs by MTT assay; format: cell-based; conditions: a7r5, 24 h
How it was run: (§1)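 A7r5 embryonic rat aorta smooth muscle cells seeded at 20 × 10^3/cm^2 and incubated overnight. Compounds added with DMSO (1%) for 24 h; untreated cells served as negative control. MTT solution (5 mg/ml in PBS) added, 2 h at 37 C, absorbance read at 540 nm. Viability = A(treatment)/A(negative control) × 100%. Mean ± S.E.M of at least 5 experiments.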

[6] = Cytotoxicity against rat A7r5 cells assessed as reduction of cell viability at 25 uM after 24 hrs by MTT assay; format: cell-based; conditions: a7r5, 24 h; how it was run: as §1
Aorta [7] = test: Vasorelaxant activity in Wistar rat endothelium-denuded thoracic aortic rings assessed as inhibition of phenylephrine-induced contraction relative to endothelium-intact thoracic aortic rings in presence of 1 uM of acetylcholine; format: functional

Compound	pEC50 (Aorta [3])	pEC50 (Aorta [4])	also measured
Cn1c(=O)c2cccc(Cl)c2c(=O)n1CCN	–	–	inhibition at 200 µM (Aorta [1]): 50%; inhibition (Aorta [2]): inactive
Cn1c(=O)c2ccccc2c(=O)n1CCCN	–	–	inhibition at 200 µM (Aorta [1]): 50%; inhibition (Aorta [2]): inactive
Cn1c(=O)c2c(Cl)cccc2c(=O)n1CCBr	4.49	5.13	–
Cn1[nH]c(=O)c2ccccc2c1=O	–	–	inhibition (Aorta [1]): inactive; inhibition (Aorta [2]): inactive
Cn1[nH]c(=O)c2c(Cl)cccc2c1=O	–	–	inhibition (Aorta [1]): inactive; inhibition (Aorta [2]): inactive
Cn1c(=O)c2ccccc2c(=O)n1CCBr	5.07	5.77	–
Cn1c(=O)c2cccc(Cl)c2c(=O)n1CCBr	4.70	5.10	–
Cn1c(=O)c2c(Cl)cccc2c(=O)n1CCCBr	4.57	5.18	–
Cn1c(=O)c2cccc(Cl)c2c(=O)n1CCCN	–	4.35	inhibition (Aorta [2]): inactive
Cn1c(=O)c2c(Cl)cccc2c(=O)n1CCCNC(=O)OC(C)(C)C	5.31	5.67	Activity [5]: Toxic; Activity [6]: Non-toxic
Cn1c(=O)c2cccc(Cl)c2c(=O)n1CCCBr	5.17	5.47	–
Cn1c(=O)c2cccc(Cl)c2c(=O)n1CCCNC(=O)OC(C)(C)C	4.74	5.32	Activity [5]: Toxic; Activity [6]: Non-toxic
Cn1c(=O)c2ccccc2c(=O)n1CCCBr	4.81	5.51	–
Cn1c(=O)c2cccc(Cl)c2c(=O)n1CCN=[N+]=[N-]	4.88	5.20	–
Cn1c(=O)c2c(Cl)cccc2c(=O)n1CCCN	4.52	5.07	inhibition (INH) (Aorta [7]): 53.6%
Cn1c(=O)c2ccccc2c(=O)n1CCN	–	–	inhibition at 200 µM (Aorta [1]): 50%; inhibition (Aorta [2]): inactive
CN1C(=O)CN=C(c2ccccc2)c2cc(Cl)ccc21 [DIAZEPAM]	4.11	4.16	–
NNc1nncc2ccccc12 [HYDRALAZINE]	2.88	2.93	–
Cn1c(=O)c2c(Cl)cccc2c(=O)n1CCN	–	4.31	inhibition (Aorta [2]): inactive
Cn1c(=O)c2ccccc2c(=O)n1CCCN=[N+]=[N-]	5.43	5.63	–
Cn1c(=O)c2c(Cl)cccc2c(=O)n1CCN=[N+]=[N-]	4.88	5.39	–
Cn1c(=O)c2ccccc2c(=O)n1CCN=[N+]=[N-]	4.80	5.00	–
Cn1c(=O)c2cccc(Cl)c2c(=O)n1CCNC(=O)OC(C)(C)C	4.88	5.46	Activity [5]: Toxic; Activity [6]: Non-toxic
Cn1c(=O)c2cccc(Cl)c2c(=O)n1CCCN=[N+]=[N-]	5.13	5.37	Activity [5]: Toxic; Activity [6]: Non-toxic
Cn1c(=O)c2c(Cl)cccc2c(=O)n1CCCN=[N+]=[N-]	4.93	5.63	–
Cn1c(=O)c2c(Cl)cccc2c(=O)n1CCNC(=O)OC(C)(C)C	5.25	5.60	Activity [5]: Toxic; Activity [6]: Non-toxic
Cn1c(=O)c2ccccc2c(=O)n1CCNC(=O)OC(C)(C)C	4.84	5.61	–
Cn1[nH]c(=O)c2cccc(Cl)c2c1=O	–	–	inhibition (Aorta [1]): inactive; inhibition (Aorta [2]): inactive
Nc1cc(-c2ccncc2)c[nH]c1=O [INAMRINONE]	4.55	4.77	–
Cn1c(=O)c2ccccc2c(=O)n1CCCNC(=O)OC(C)(C)C	4.63	5.40	–
